Here are results for 5 compounds from ChEMBL document CHEMBL1649438, “Activities of ceftobiprole and other cephalosporins against extracellular and intracellular (THP-1 macrophages and keratinocytes) forms of methicillin-susceptible and methicillin-resistant Staphylococcus aureus” (Antimicrob Agents Chemother, 2009).

For assay [1], the system named is Staphylococcus aureus. Briefly: Ratio of MIC for beta-lactamase-negative methicillin-susceptible Staphylococcus aureus ATCC 25923 by microdilution method at pH 7.4 to ratio of MIC for beta-lactamase-negative methicillin-susceptible Staphylococcus aureus ATCC 25923 by microdilution method at pH 5.5. The assay is classed as functional. Put shortly: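 MICs were measured by broth microdilution, with the broth adjusted to pH 7.4 or pH 5.5 before inoculation. pH was confirmed at the end of the assay to within ±0.1 unit. The value is the fold decrease in MIC between pH 7.4 and pH 5.5.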

Assay [2] concerns Staphylococcus aureus. Briefly: Ratio of MIC for hospital-acquired methicillin-resistant Staphylococcus aureus ATCC 33591 by microdilution method at pH 7.4 to ratio of MIC for hospital-acquired methicillin-resistant Staphylococcus aureus ATCC 33591 by microdilution method at pH 5.5. The assay is classed as functional. The procedure, abridged: (§1)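 MICs were determined by broth microdilution at pH 7.4 and pH 5.5. Broth was adjusted before inoculation, and pH was confirmed maintained (±0.1 unit) at the end.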
For orientation: Broth dilution looks for growth in wells or tubes with falling amounts of substance.

Assay [3] concerns Staphylococcus aureus. Briefly: Antimicrobial activity against methicillin-susceptible Staphylococcus aureus ATCC 25923 infected in human keratinocytes assessed as bacterial count per mg of cell protein at low extracellular compound concentration after 24 hrs. In kind it is functional. The procedure, abridged: (§2)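 Primary human skin keratinocytes were grown in defined keratinocyte serum-free medium and infected with S. aureus to 1.5 × 10^6 to 3.0 × 10^6 CFU/mg cell protein. Cells were exposed 24 h to increasing extracellular concentrations. Response was the log10 CFU change from the postphagocytosis inoculum, fitted by a Hill equation with slope 1. Cs is the concentration giving CFU equal to the original inoculum, found by graphical interpolation.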

Assay [4] concerns Staphylococcus aureus. Briefly: Antimicrobial activity against methicillin-susceptible Staphylococcus aureus ATCC 25923 infected in human keratinocytes assessed as bacterial count per mg of cell protein at high extracellular compound concentration after 24 hrs. The assay is classed as functional. Put shortly:
as §2

The test system of assay [5] is Staphylococcus aureus. Briefly: Antimicrobial activity against methicillin-susceptible Staphylococcus aureus ATCC 25923 infected in human keratinocytes assessed as change in bacterial count after 24 hrs. The settings on record: ATCC 25923, 24 h. The assay is classed as functional, organism-based. Put shortly:
as §2

The subject of assay [6] is Staphylococcus aureus. Briefly: Bacteriostatic activity against methicillin-susceptible Staphylococcus aureus ATCC 25923 infected in human keratinocytes assessed as change in bacterial count after 24 hrs. In kind it is functional. The procedure, abridged: as §2
In assay [7] the test system is Staphylococcus aureus. Nature of the assay: Antimicrobial activity against methicillin-resistant Staphylococcus aureus ATCC 33591 infected in human keratinocytes assessed as bacterial count per mg of cell protein at low extracellular compound concentration after 24 hrs. The assay is classed as functional. Put shortly:
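Primary human skin keratinocytes were grown in defined keratinocyte serum-free medium, infected with a postphagocytosis inoculum of 1.5 × 10⁶ to 3.0 × 10⁶ CFU/mg cell protein, then exposed 24 h to increasing extracellular antibiotic concentrations. Change in log10 CFU/mg protein from the inoculum was fitted to a Hill equation with slope 1. E0 and Emax were extrapolated to infinitely low and high concentrations, in total drug mg/liter.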

Assay [8] concerns Staphylococcus aureus. Nature of the assay: Bacteriostatic activity against methicillin-resistant Staphylococcus aureus ATCC 33591 infected in human keratinocytes assessed as change in bacterial count after 24 hrs. In kind it is functional. Put shortly: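 Primary human skin keratinocytes were grown in defined keratinocyte serum-free medium, infected, then incubated 24 h with increasing extracellular drug concentrations. Response was the change in log10 CFU/mg cell protein versus the post-phagocytosis inoculum, fitted to a Hill equation with slope factor 1. Static concentration (mg/liter, total drug) was taken by graphical interpolation where CFU equalled the original inoculum.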

Assay [9] concerns Staphylococcus aureus. Briefly: Ratio of MIC for hospital-acquired methicillin-resistant Staphylococcus aureus ATCC 33591 by microdilution method at pH 5.5 to MIC for beta-lactamase-negative methicillin-susceptible Staphylococcus aureus ATCC 25923 by microdilution method at pH 5.5. The assay is classed as functional. Put shortly:
as §1

Assay [10] deals with Staphylococcus aureus. Nature of the assay: Antimicrobial activity against hospital-acquired methicillin-resistant Staphylococcus aureus N4112910 obtained from nasal swap of patient by microdilution method at pH 5.5.
The subject of assay [11] is Staphylococcus aureus. Nature of the assay: Antimicrobial activity against hospital-acquired vancomycin-intermediate Staphylococcus aureus NRS126 obtained from bloodstream infection of patient by microdilution method at pH 5.5.
For assay [12], the system named is Staphylococcus aureus. Nature of the assay: microbe, parasite or virus in culture. The settings on record: ATCC 25923.
In assay [13] the test system is Staphylococcus aureus. Briefly: microbe, parasite or virus in culture. The settings on record: ATCC 11632.

Converted amounts (≈) assume the structure as drawn.

As to `CO[C@@]1(NC(=O)Cc2cccs2)C(=O)N2C(C(=O)O)=C(COC(N)=O)CS[C@@H]21` [CEFOXITIN], the “fold change (FC)” value turned out to be 4 with Staphylococcus aureus [1] and 512 in the assay with Staphylococcus aureus [2]. The log10cfu with Staphylococcus aureus [3] was 3.06; in the assay with Staphylococcus aureus [4] it was -0.91; in the assay on Staphylococcus aureus [7] it was 2.36. The 50% effective concentration (EC50) with Staphylococcus aureus [5] was determined as 0.55 µg/mL (≈ 1.29 µM). Besides, the Activity was 1.84 mg/L with Staphylococcus aureus [6] and over 200 mg/L in the assay with Staphylococcus aureus [8].
On to `CO/N=C(\C(=O)N[C@@H]1C(=O)N2C(C(=O)O)=C(CSc3nc(=O)c(O)nn3C)CS[C@H]12)c1csc(N)n1` [CEFTRIAXONE], for which the entries for the “fold change (FC)” value in the assay with Staphylococcus aureus [1], with Staphylococcus aureus [2] and with Staphylococcus aureus [9] were 16, 512 and 4, respectively. Also, the log10cfu in the assay on Staphylococcus aureus [3] is 2.44; in the assay with Staphylococcus aureus [4] it was -0.3; in the assay with Staphylococcus aureus [7], 2.09. For the same compound, the 50% effective concentration (EC50) in the assay with Staphylococcus aureus [5] turned out to be 1.83 µg/mL (≈ 3.3 µM). In addition, the results for the Activity with Staphylococcus aureus [6] and in the assay with Staphylococcus aureus [8] were 14.8 mg/L and over 200 mg/L, respectively.
`CN[C@H](CC(C)C)C(=O)N[C@H]1C(=O)N[C@@H](CC(N)=O)C(=O)N[C@H]2C(=O)N[C@H]3C(=O)N[C@H](C(=O)N[C@H](C(=O)O)c4cc(O)cc(O)c4-c4cc3ccc4O)[C@H](O)c3ccc(c(Cl)c3)Oc3cc2cc(c3O[C@@H]2O[C@H](CO)[C@@H](O)[C@H](O)[C@H]2O[C@H]2C[C@](C)(N)[C@H](O)[C@H](C)O2)Oc2ccc(cc2Cl)[C@H]1O` [VANCOMYCIN]: the MIC against Staphylococcus aureus [10], in the assay on Staphylococcus aureus [11], in the assay on Staphylococcus aureus [12] and against Staphylococcus aureus [13] was 0.25 µg/mL (≈ 0.173 µM) in each case.
In the case of `CC1=C(C(=O)O)N2C(=O)[C@@H](NC(=O)[C@H](N)c3ccccc3)[C@H]2SC1` [CEPHALEXIN ANHYDROUS], the entries for the “fold change (FC)” value in the assay with Staphylococcus aureus [1], in the assay on Staphylococcus aureus [2] and in the assay with Staphylococcus aureus [9] were 2, 16 and 16, respectively. In addition, the log10cfu in the assay with Staphylococcus aureus [3] came to 3.09; with Staphylococcus aureus [4], 0.035; with Staphylococcus aureus [7], 2.42. Besides, the EC50 with Staphylococcus aureus [5] turned out to be 0.27 µg/mL (≈ 0.777 µM). Also, in the assay with Staphylococcus aureus [6], the Activity is recorded as 200 mg/L.
On to `CO/N=C(\C(=O)N[C@@H]1C(=O)N2C(C(=O)O)=C(COC(N)=O)CS[C@H]12)c1ccco1` [CEFUROXIME], for which the figures for the “fold change (FC)” value in the assay on Staphylococcus aureus [1], with Staphylococcus aureus [2] and with Staphylococcus aureus [9] were 16, 128 and 4, respectively. In addition, the log10cfu in the assay with Staphylococcus aureus [3] was 3.23; in the assay on Staphylococcus aureus [4], -0.42; in the assay on Staphylococcus aureus [7], 2.75. The EC50 in the assay with Staphylococcus aureus [5] amounted to 0.27 µg/mL (≈ 0.636 µM). Moreover, the Activity stood at 0.26 mg/L with Staphylococcus aureus [6] and 200 mg/L in the assay on Staphylococcus aureus [8].

A word on the EC50: it is the concentration at which the effect is half-maximal.
